The source of these data is PMC12400138 (Molecular and Clinical Oncology, 2025).

In one series the test system is NP69SV40T. Description: MTS assay, NP69SV40T. The format is cell-based, human. Particulars: read-out: IC50 value. The method, boiled down: (§1)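 Cell lines were seeded per well in 96-well plates: C666-1 at 30,000, HK1 at 10,000, NP69SV40T at 15,000 and NP460hTert at 15,000. After 2 h at 37°C in 5% CO2, test compound was added at 0.8-200 nM (rocaglates) or 0.15-20 µM (second compound). Vehicle was 0.1% DMSO final, or NaH2PO4. MTS was added after 1-3 days for 1-4 h, reading A490 minus A630. IC50 was fitted from % signal versus vehicle.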
A general note: Tetrazolium dyes change colour on reduction, which living cells bring about.

In series [1] the test system is HK1. Description: MTS assay, HK1. The series is classed as cell-based, human. Particulars: read-out: IC50 value. Summed up:
as §1

Series [2] deals with HK1. Description: Flow cytometric analysis of cell cycle progression. The series is classed as cell-based, human. The method, boiled down: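 HK1 cells were seeded at 1.0x10^5 cells/0.5 ml/well in 12-well plates. After 2 h, test compound was added at 5 nM, 10 nM or 1 µM, alone or combined. Exposure lasted 2-3 days. Adherent and floating cells were pelleted and stained in hypotonic buffer (propidium iodide, RNase A, sodium citrate, Triton X) on ice, in the dark, for 10 min. ≥10,000 events were acquired by flow cytometry, and DNA-content histograms were modelled for cycle phases.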

The test system of the next series is NP460hTert. Description: MTS assay, NP460hTert. The format is cell-based, human. Particulars: read-out: IC50 value. Summed up: as §1
For another series, the system named is C666-1. Description: MTS assay, C666-1. The series is classed as cell-based, human. Summed up:
as §1

The conditions of series [3]: toxicity studies mostly in murine models; cited from earlier work.
The conditions of series [4]: advanced hematologic malignancy patients; phase I dose-escalation; cited from earlier work.
For series [5], the system named is NPC cell lines or nasopharyngeal epithelial cells. Description: MTS assay, summary over cell lines. Particulars: Homo sapiens, read-out: IC50 values. The series is classed as cell-based. The method, boiled down:
as §1

Series [6] concerns HK1. The series can be described thus: FITC Annexin V/PI apoptosis assay. The format is cell-based, human. Particulars: 3 days post-treatment, 1 μM. The method, boiled down: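 HK1 cells were seeded at 1.0x10^5 cells/0.5 ml/well in 12-well plates. After ~2 h, test compound was added at 5 nM, 10 nM or 1 µM, alone or combined, for 3 days. Adherent and floating cells were stained with FITC-Annexin V and PI in binding buffer for 15 min in the dark. Samples were diluted, kept on ice and analysed by flow cytometry, acquiring 10,000 events per sample.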

Another series concerns normal bone marrow cells. Particulars: 1 µΜ, two days; cited from earlier work.
[7] abbreviates: silvestrol 5 nM, episilvestrol 10 nM or combination with 1 µM CX-5461.

Where two headings read alike, the source gives them in different places.

Turning to `COC(=O)[C@H]1[C@@H](O)[C@@]2(O)c3c(OC)cc(O[C@@H]4O[C@@H]([C@@H](O)CO)CO[C@H]4OC)cc3O[C@@]2(c2ccc(OC)cc2)[C@@H]1c1ccccc1` [Episilvestrol, episilvestrol], the IC50 with NP69SV40T (NP69SV40T, 1 day post-treatment) was determined as 68 nM; in the series with NP69SV40T (NP69SV40T, 2 days post-treatment) it was 19 nM; with NP69SV40T (NP69SV40T, 3 days post-treatment) it was 10 nM; with HK1 [1] (HK1, 1 day post-treatment) it was 60 nM; in the series on HK1 [1] (HK1, 2 days post-treatment), 13 nM; with HK1 [1] (HK1, 3 days post-treatment) it was 10 nM. Besides, the IC50 in the series on NP460hTert (NP460hTert, 1 day post-treatment) is 14 nM; in the series on NP460hTert (NP460hTert, 2 days post-treatment), 20 nM; in the series on NP460hTert (NP460hTert, 3 days post-treatment), 10 nM; in the series on C666-1 (read-out: IC50 value, 1 day post-treatment), 56 nM; in the series with C666-1 (read-out: IC50 value, 2 days post-treatment), 18 nM; with C666-1 (read-out: IC50 value, 3 days post-treatment), 10 nM. In addition, the cell cycle arrest result in the series with HK1 [2] (setting [7]) is “arrested cells at G0/G1”.

For `COC(=O)[C@H]1[C@@H](O)[C@@]2(O)c3c(OC)cc(O[C@@H]4O[C@@H]([C@H](O)CO)CO[C@H]4OC)cc3O[C@@]2(c2ccc(OC)cc2)[C@@H]1c1ccccc1` [Silvestrol, silvestrol], the IC50 with NP69SV40T (Homo sapiens, 24 h) turned out to be 58 nM; in the series on NP69SV40T (Homo sapiens, 48 h) it was 8 nM; with HK1 [1] (Homo sapiens, HK-1, 24 h), 132 nM; in the series on HK1 [1] (Homo sapiens, HK-1, 48 h), 7 nM; in the series with NP460hTert (Homo sapiens, 24 h) it was 9 nM; with NP460hTert (Homo sapiens, 48 h), 9 nM. Further, the cell cycle arrest entry in the series with HK1 [2] (setting [7]) is “arrested cells at G0/G1”. In addition, the tolerability result in series [3] is given as “well tolerated”.

For the molecule `Cc1cnc(CNC(=O)c2c(=O)c3ccc(N4CCCN(C)CC4)nc3n3c2sc2ccccc23)cn1` [CX-5461, reference compound], the half-inhibitory concentration (IC50) with NP69SV40T (Homo sapiens, 24 h) was determined as 6000 nM; with NP69SV40T (Homo sapiens, 48 h) it was 1000 nM; with HK1 [1] (Homo sapiens, HK-1, 24 h), 2000 nM; with HK1 [1] (Homo sapiens, HK-1, 48 h), 1000 nM; in the series on NP460hTert (Homo sapiens, 24 h), 500 nM; in the series on NP460hTert (Homo sapiens, 48 h), 400 nM. Also, in series [5], the IC50 was in the range of 400 to 6000 nM. In addition, the cell cycle arrest entry with HK1 [2] (1 µM) is “arrested cells at S-phase and G2/M”. The tolerability entry in [4] is reported as “well tolerated”. In addition, the “% apoptosis (percentage of total apoptosis)” value in the series with HK1 [6] is on record as < 20%. In the series on normal bone marrow cells, the cell death entry is “minimal cell death”.

Usually IC50 stands for the midpoint of a concentration-inhibition curve.
